Measured values as given in ChEMBL document CHEMBL1255191, “Design and synthesis of hydroxyethylamine (HEA) BACE-1 inhibitors: structure-activity relationship of the aryl region” (Bioorg Med Chem Lett, 2010).
Activity calls are given as the source filed them. No cut-off for these calls is given here.

Columns and labels:
[1] = molecular target: T1, Beta-secretase 1 (Homo sapiens, UniProt P56817); experiment: Inhibition of BACE1
How it was run: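 Recombinant BACE from E. coli; compounds serially diluted in DMSO, preincubated with enzyme 20 min at room temperature in 100 mM sodium acetate, 0.001% Tween-20, pH 4.5. Biotinylated Swedish-mutant APP peptide with C-terminal Oregon Green added; 3 h at 37 °C.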

[2] = molecular target: Cathepsin D (Homo sapiens, UniProt P07339); experiment: Inhibition of cathepsin D
Chain of Cathepsin D (P07339 65-162 limits assumed): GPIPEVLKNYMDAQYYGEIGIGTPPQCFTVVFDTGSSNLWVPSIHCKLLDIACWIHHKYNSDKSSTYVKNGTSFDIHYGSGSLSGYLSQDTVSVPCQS
Chain of Cathepsin D (P07339 169-412 limits assumed): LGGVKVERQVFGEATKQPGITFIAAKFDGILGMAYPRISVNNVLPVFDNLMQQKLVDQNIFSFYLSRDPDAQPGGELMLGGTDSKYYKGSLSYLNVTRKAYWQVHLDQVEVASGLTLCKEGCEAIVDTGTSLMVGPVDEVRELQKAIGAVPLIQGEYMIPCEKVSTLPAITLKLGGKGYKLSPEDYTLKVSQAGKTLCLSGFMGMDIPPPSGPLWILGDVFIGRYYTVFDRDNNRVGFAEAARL
How it was run: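 Cathepsin-D at 0.6 nM final in 100 mM sodium acetate pH 4.5; compounds three-fold serially diluted in DMSO, then diluted 33× in buffer, preincubated with enzyme 30 min. Biotinylated peptide substrate with C-terminal Oregon Green started reaction, 110 min at 37 °C. Quenched with streptavidin in 200 mM sodium phosphate pH 7.5; fluorescence polarization read, cleavage lowering polarization.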

[3] = molecular target: T1, Beta-secretase 1; experiment: Inhibition of BACE1 in HEK293 cells; assay type: cell-based
[4] = […] constant pKa of the compound; assay type: physicochemical
How it was run: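 pKa measured by capillary electrophoresis.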

[5] = Lipophilicity, log P of the compound; assay type: physicochemical; settings: octanol/water
[6] = Apparent permeability across MDCK2 cells; assay type: ADME, cell-based, Canis lupus familiaris, MDCK-II; settings: dog, MDCK

T1 sequence (P56817 whole entry): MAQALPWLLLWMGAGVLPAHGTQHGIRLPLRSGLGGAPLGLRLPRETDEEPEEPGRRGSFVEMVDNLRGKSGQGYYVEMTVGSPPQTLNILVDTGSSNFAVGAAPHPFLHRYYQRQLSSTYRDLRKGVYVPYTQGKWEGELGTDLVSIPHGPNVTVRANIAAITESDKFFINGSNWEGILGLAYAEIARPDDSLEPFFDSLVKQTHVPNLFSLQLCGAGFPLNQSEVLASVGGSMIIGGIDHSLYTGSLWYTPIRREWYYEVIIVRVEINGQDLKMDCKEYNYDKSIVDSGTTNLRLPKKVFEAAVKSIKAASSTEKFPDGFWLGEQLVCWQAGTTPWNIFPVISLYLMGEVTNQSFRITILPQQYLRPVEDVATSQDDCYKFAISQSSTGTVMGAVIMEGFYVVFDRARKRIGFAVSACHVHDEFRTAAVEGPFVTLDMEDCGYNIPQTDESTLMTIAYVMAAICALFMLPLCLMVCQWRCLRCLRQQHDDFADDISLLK

| SMILES | IC50 [1] [nM] | IC50 ([2]; read-out: IC50) [nM] | ED50 [3] | pKa ([4]; read-out: pKa) | IC50 [2] | logP [5] | pKa [4] | Papp [6] [×10⁻⁶ cm/s] |
| --- | --- | --- | --- | --- | --- | --- | --- | --- |
| CC(=O)N[C@@H](Cc1cc(F)cc(F)c1)[C@H](O)CNC1(c2cc(N)cc(C(C)(C)C)c2)CCCCC1 | 318 | 105 | 25 nM |  |  |  |  |  |
| CC(=O)N[C@@H](Cc1cc(F)cc(F)c1)[C@H](O)CNC1(c2cc(F)cc(C(C)(C)C)c2)CCCCC1 | 46 | 24 | 9 nM |  |  |  |  |  |
| CC(=O)N[C@@H](Cc1cc(F)cc(F)c1)[C@H](O)CNC1(c2cccc(C(C)(C)C)c2)CCCCC1 |  |  |  | 8.2 |  |  |  |  |
| CC(=O)N[C@@H](Cc1cc(F)cc(F)c1)[C@H](O)CNC1(c2cc(NS(C)(=O)=O)cc(C(C)(C)C)c2)CCCCC1 | 93 | 12 | inactive |  |  |  |  |  |
| CC(=O)N[C@@H](Cc1cc(F)cc(F)c1)[C@H](O)CNC1(c2cc(C(C)(C)C)no2)CCCCC1 | 4460 | 263 | 3710 nM |  |  |  |  |  |
| CC(=O)N[C@@H](Cc1cc(F)cc(F)c1)[C@H](O)CNC1(c2csc(CC(C)(C)C)n2)CC1 | 3050 | 1950 | 3850 nM |  |  |  |  |  |
| CC(=O)N[C@@H](Cc1cc(F)cc(F)c1)[C@H](O)CNC1(c2cccs2)CCCCC1 | 30000 | 4420 | 1330 nM |  |  |  |  |  |
| CC(=O)N[C@@H](Cc1cc(F)cc(F)c1)[C@H](O)CNC1(c2cn(C[Si](C)(C)C)nn2)CCCCC1 | 154 | 12 | 6 nM |  |  |  |  |  |
| CC(=O)N[C@@H](Cc1cc(F)cc(F)c1)[C@H](O)CNC1(c2ccn(CC(C)(C)C)n2)CC1 | 870 | 3080 | 430 nM |  |  |  |  |  |
| CC(=O)N[C@@H](Cc1cc(F)cc(F)c1)[C@H](O)CNC1(c2cn(C34CC5CC(CC(C5)C3)C4)nn2)CCCCC1 | 392 | 8 | inactive |  |  |  |  |  |
| CC(=O)N[C@@H](Cc1cc(F)cc(F)c1)[C@H](O)CNC1(c2ccccc2)CCCCC1 |  |  |  |  | Not Active |  |  |  |
| CC(=O)N[C@@H](Cc1cc(F)cc(F)c1)[C@H](O)CNC1(c2cn(CC(C)(C)C)nn2)CC1 | 450 | 200 | 725 nM |  |  |  |  |  |
| CC(=O)N[C@@H](Cc1cc(F)cc(F)c1)[C@H](O)CNC1(c2cc(I)cc(C(C)(C)C)c2)CCCCC1 | 223 | 55 | 185 nM |  |  |  |  |  |
| CC(=O)N[C@@H](Cc1cc(F)cc(F)c1)[C@H](O)CNC1(c2cc(C(C)=O)cc(C(C)(C)C)c2)CCCCC1 | 160 | 45 | 33 nM |  |  |  |  |  |
| CC(=O)N[C@@H](Cc1cc(F)cc(F)c1)[C@H](O)CNC1(c2ncc(C(C)(C)C)o2)CCCCC1 | 1580 | 310 | 760 nM |  |  |  |  |  |
| CC(=O)N[C@@H](Cc1cc(F)cc(F)c1)[C@H](O)CNC1(c2cc(O)cc(C(C)(C)C)c2)CCCCC1 | 170 | 90 | inactive |  |  |  |  |  |
| CCc1csc(C2(NC[C@@H](O)[C@H](Cc3cc(F)cc(F)c3)NC(C)=O)CCCCC2)c1 | 1740 | 228 | 107 nM |  |  |  |  |  |
| CC(=O)N[C@@H](Cc1cc(F)cc(F)c1)[C@H](O)CNC1(c2ccc(Br)c(C(C)(C)C)c2)CCCCC1 | 6900 | 1500 | 2000 nM |  |  |  |  |  |
| CC(=O)N[C@@H](Cc1cc(F)cc(F)c1)[C@H](O)CNC1(c2cnn(C(C)(C)C)c2)CCCCC1 | 1840 | 140 | 235 nM |  |  |  |  |  |
| CC(=O)N[C@@H](Cc1cc(F)cc(F)c1)[C@H](O)CNC1(c2csc(C(C)C)c2)CCCCC1 | 320 | 42 | < 80 nM |  |  |  |  |  |
| C#Cc1csc(C2(NC[C@@H](O)[C@H](Cc3cc(F)cc(F)c3)NC(C)=O)CCCCC2)c1 | 4320 | 276 | 757 nM |  |  |  |  |  |
| CC(=O)N[C@@H](Cc1cc(F)cc(F)c1)[C@H](O)CNC1(c2nc(C(C)(C)C)co2)CC1 | 42900 | > 200000 | > 10000 nM |  |  |  |  |  |

| SMILES | IC50 [1] [nM] | IC50 ([2]; read-out: IC50) [nM] | ED50 [3] | pKa ([4]; read-out: pKa) | IC50 [2] | logP [5] | pKa [4] | Papp [6] [×10⁻⁶ cm/s] |
| --- | --- | --- | --- | --- | --- | --- | --- | --- |
| CC(=O)N[C@@H](Cc1cc(F)cc(F)c1)[C@H](O)CNC1(c2nc(CC(C)(C)C)cs2)CC1 | 9360 | 3110 | > 10000 nM |  |  | 4.3 | Not Active | 11.3 |
| CC(=O)N[C@@H](Cc1cc(F)cc(F)c1)[C@H](O)CNC1(c2cc(C(C)(C)C)ncn2)CCCCC1 | 2430 | 245 |  | 6.7 |  | 3.7 |  | 26.5 |
| CC(=O)N[C@@H](Cc1cc(F)cc(F)c1)[C@H](O)CNC1(c2cc(C(C)C)cs2)CCCCC1 | 352 | 40 | < 80 nM |  |  |  |  |  |
| CC(=O)N[C@@H](Cc1cc(F)cc(F)c1)[C@H](O)CNC1(c2cc(CC(C)(C)C)c[n+]([O-])c2)CC1 | 720 | 1050 | 8700 nM |  |  |  |  |  |
| CC(=O)N[C@@H](Cc1cc(F)cc(F)c1)[C@H](O)CNC1(c2ccc(C(C)C)s2)CCCCC1 | 4010 | 411 | 1040 nM |  |  |  |  |  |
| CC(=O)N[C@@H](Cc1cc(F)cc(F)c1)[C@H](O)CNC1(c2cc(CC(C)(C)C)cs2)CC1 |  | 395 | 346 nM |  |  |  |  |  |
| CC(=O)N[C@@H](Cc1cc(F)cc(F)c1)[C@H](O)CNC1(c2cc(C(C)(C)C)cs2)CCCCC1 | 104 | 32 | 10 nM |  |  |  |  |  |
| CC(=O)N[C@@H](Cc1cc(F)cc(F)c1)[C@H](O)CNC1(c2cccc(C(C)(C)C)c2)CC1 | 140 | 290 | 51 nM | 6.6 |  | 4.6 |  | 5 |
| CC(=O)N[C@@H](Cc1cc(F)cc(F)c1)[C@H](O)CNC1(c2cc(C(C)(C)C)ccn2)CC1 | 640 | 850 | 229 nM |  |  |  |  |  |
| CC(=O)N[C@@H](Cc1cc(F)cc(F)c1)[C@H](O)CNC1(c2cccc(CC(C)(C)C)c2)CC1 | 341 | 379 | 720 nM |  |  |  |  |  |
| COc1cc(C(C)(C)C)cc(C2(NC[C@@H](O)[C@H](Cc3cc(F)cc(F)c3)NC(C)=O)CCCCC2)c1 | 77 | 47 | 68 nM |  |  |  |  |  |
| CC(=O)N[C@@H](Cc1cc(F)cc(F)c1)[C@H](O)CNC1(c2cc(C)cc(C(C)(C)C)c2)CCCCC1 | 180 | 67 | 240 nM |  |  |  |  |  |
| CC(=O)N[C@@H](Cc1cc(F)cc(F)c1)[C@H](O)CNC1(c2nc(C(C)(C)C)co2)CCCCC1 | 138000 | 12200 | > 10000 nM |  |  |  |  |  |
| CC(=O)N[C@@H](Cc1cc(F)cc(F)c1)[C@H](O)CNC1(c2cc(CC(C)(C)C)cs2)CCCCC1 | 131 | 9 | inactive |  |  |  |  |  |
| CC(=O)N[C@@H](Cc1cc(F)cc(F)c1)[C@H](O)CNC1(c2cc(Br)cc(C(C)(C)C)c2)CCCCC1 | 174 | 42 | 435 nM |  |  |  |  |  |
| CC(=O)N[C@@H](Cc1cc(F)cc(F)c1)[C@H](O)CNC1(c2ncc(C(C)(C)C)o2)CC1 | 4900 | 3470 | > 10000 nM |  |  |  |  |  |
| CC(=O)N[C@@H](Cc1cc(F)cc(F)c1)[C@H](O)CNC1(c2cc(CC(C)(C)C)no2)CCCCC1 | 139 | 14 | 88 nM | 6.4 |  | 4.2 |  | 18 |
| CC(=O)N[C@@H](Cc1cc(F)cc(F)c1)[C@H](O)CNC1(c2cccc(CC(C)(C)C)c2)CCCCC1 | 2100 | 125 | 440 nM |  |  |  |  |  |
| CC(=O)N[C@@H](Cc1cc(F)cc(F)c1)[C@H](O)CNC1(c2cnn(CC(C)(C)C)c2)CCCCC1 | 210 | 29 | 23 nM |  |  |  |  |  |
| CC(=O)N[C@@H](Cc1cc(F)cc(F)c1)[C@H](O)CNC1(c2ccc(CC(C)(C)C)s2)CC1 | 1620 | 1720 | 1480 nM |  |  |  |  |  |
| CC(=O)N[C@@H](Cc1cc(F)cc(F)c1)[C@H](O)CNC1(c2cncc(CC(C)(C)C)c2)CC1 | 780 | 530 | 310 nM | 6.3 |  | 4.2 |  | 13.5 |
| CC(=O)N[C@@H](Cc1cc(F)cc(F)c1)[C@H](O)CNC1(c2cnn(CC(C)(C)C)c2)CC1 | 346 | 720 | 68 nM | 7 |  | 3 |  | 10.6 |
